Data published in ChEMBL document CHEMBL1128566, “Inhibition of human neutrophil elastase. 3. An orally active enol acetate prodrug” (J Med Chem, 1995).

How the values were obtained:
Neutrophil elastase [1] = molecular target: T1, Neutrophil elastase (Homo sapiens, UniProt P08246); assay: Binding affinity for purified Human neutrophil elastase was determined in vitro.
T1 sequence (P08246 whole entry): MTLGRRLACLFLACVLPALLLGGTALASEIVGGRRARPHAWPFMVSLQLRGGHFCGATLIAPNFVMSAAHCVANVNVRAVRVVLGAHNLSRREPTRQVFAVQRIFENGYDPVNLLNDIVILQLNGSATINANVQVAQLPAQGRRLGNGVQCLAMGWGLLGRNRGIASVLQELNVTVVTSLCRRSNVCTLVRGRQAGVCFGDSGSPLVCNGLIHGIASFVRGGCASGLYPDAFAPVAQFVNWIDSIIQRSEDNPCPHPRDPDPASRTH

Cricetinae gen. sp. = assay: Ability to inhibit HNE-induced pulmonary hemorrhage, was examined in vivo in hamsters, after administering the compound orally 30 min prior to intratracheal instillation of 25 microg of HNE; format: functional
Method in brief: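 Hamsters dosed po at various doses 30 min before intratracheal HNE (25 μg). Killed 1 h later; trachea cannulated and lavaged three times with saline (0.04 mL/g). Hemorrhage measured as BAL hemoglobin by spectrophotometry. One-way ANOVA with Dunnett's test against vehicle-treated animals (p ≤ 0.05). ED50 extrapolated from dose-response curves.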

[2] = Half-life for the conversion of compound to ketone, was examined by 19F NMR spectroscopy in USP-simulated gastric fluid, at 50 degree Centigrade.; format: ADME
Method in brief: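 Simulated gastric fluid at pH 1.2 and 50 °C, followed for up to 12 h. Conversion of enol acetate to the parent ketone tracked to give a half-life.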

[3] = Half-life for the conversion of compound to ketone, was examined by 19F NMR spectroscopy in human blood plasma, at 37 degree Centigrade.; format: ADME, tissue-based
Method in brief: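 Human blood plasma incubated at 37 °C. Half-life measured for conversion of enol acetate to the corresponding ketone.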

[4] = Half-life for the conversion of compound to ketone, was examined by 19F NMR spectroscopy in USP-simulated intestinal fluid, at 37 degree Centigrade.; format: ADME
Method in brief: (§1)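 Simulated intestinal fluid at pH 7.5, held at 37 or 50 °C. Half-life taken for conversion of enol acetate to the corresponding ketone.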

Neutrophil elastase [5] = molecular target: T1, Neutrophil elastase; assay: Binding affinity for purified Human neutrophil elastase was determined in the presence of pig liver esterase, in vitro.
Method in brief: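 Partially purified HNE assayed with 12.5 units porcine liver esterase added, at a fixed inhibitor level (66 nM, 100 nM, 133 nM or 1.67 μM, depending on compound). Time course followed; Ki taken from the final rate after the enol acetate was fully hydrolysed. Controls: elastase plus substrate, with or without esterase.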

[6] = Half-life for the conversion of compound to ketone, was examined by 19F NMR spectroscopy in USP-simulated intestinal fluid, at 50 degree Centigrade.; format: ADME; method in brief: as §1

SMILES | Ki (Neutrophil elastase [1]) [nM] | half-life [3] [h] | Ki (Neutrophil elastase [5]) [nM] | ED50 (Cricetinae gen. sp.) [mg/kg] | further results
CC(C)[C@H](NC(=O)c1ccc(C(=O)N2CCOCC2)cc1)C(=O)N1CCC[C@H]1C(=O)NCC(=O)C(F)(F)C(F)(F)F | 150000 | – | – | – | –
CC(=O)O/C(=C(/NC(=O)[C@@H]1CCCN1C(=O)[C@@H](NC(=O)c1ccc(C(=O)N2CCOCC2)cc1)C(C)C)C(C)C)C(F)(F)F | – | 0.25 | 16 | > 75 | half-life [2]: 41 h; half-life [4]: 2.9 h
CC(C)[C@H](NC(=O)OC(C)(C)C)C(=O)N1CCC[C@H]1C(=O)NC(C)(C)C(=O)C(F)(F)C(F)(F)F | > 50000 | – | – | – | –
CC(C)=C(NC(=O)[C@@H]1CCCN1C(=O)[C@@H](NC(=O)c1ccc(C(=O)N2CCOCC2)cc1)C(C)C)C(=O)C(F)(F)C(F)(F)F | 8000 | – | – | – | –
CC(=O)O/C(=C(/NC(=O)[C@@H]1CCCN1C(=O)[C@@H](NC(=O)c1ccc(C(=O)NS(=O)(=O)c2ccc(Cl)cc2)cc1)C(C)C)C(C)C)C(F)(F)F | 320 | 0.167 | 3 | > 50 | half-life [6]: 1.2 h
CC(C)C(NC(=O)[C@@H]1CCCN1C(=O)[C@@H](NC(=O)c1ccc(C(=O)N2CCOCC2)cc1)C(C)C)C(=O)C(F)(F)F (some centres not stated) | – | – | – | > 50 | –
CC(C)C(NC(=O)[C@@H]1CCCN1C(=O)[C@@H](NC(=O)c1ccc(C(=O)N2CCOCC2)cc1)C(C)C)C(=O)C(F)(F)C(F)(F)F (some centres not stated) | – | – | – | 15 | –
CC(=O)O/C(=C(/NC(=O)[C@@H]1CCCN1C(=O)[C@@H](NC(=O)N1CCOCC1)C(C)C)C(C)C)C(F)(F)F | 6300 | – | 150 | – | –

The next lines start with results.

Ki (Neutrophil elastase [1]) [nM] | half-life [3] [h] | Ki (Neutrophil elastase [5]) [nM] | SMILES | ED50 (Cricetinae gen. sp.) [mg/kg] | further results
– | 0.667 | – | CC(=O)O/C(=C(\NC(=O)[C@@H]1CCCN1C(=O)[C@@H](NC(=O)c1ccc(C(=O)N2CCOCC2)cc1)C(C)C)C(C)C)C(F)(F)C(F)(F)F | – | half-life [4]: 6.6 h
> 2000 | 0.417 | 25 | CC(=O)O/C(=C(/NC(=O)[C@@H]1CCCN1C(=O)[C@@H](NC(=O)c1ccc(C(=O)N2CCOCC2)cc1)C(C)C)C(C)C)C(F)(F)C(F)(F)F | 9 | half-life [4]: 7.3 h; half-life [6]: 3.1 h
– | – | 25 | CC(C)C(=O)O/C(=C(/NC(=O)[C@@H]1CCCN1C(=O)[C@@H](NC(=O)c1ccc(C(=O)N2CCOCC2)cc1)C(C)C)C(C)C)C(F)(F)C(F)(F)F | – | –
– | – | 25 | CCC(=O)O/C(=C(/NC(=O)[C@@H]1CCCN1C(=O)[C@@H](NC(=O)c1ccc(C(=O)N2CCOCC2)cc1)C(C)C)C(C)C)C(F)(F)C(F)(F)F | – | –
